Here are results for 12 molecules from ChEMBL document CHEMBL3414570, “Small molecule binding sites on the Ras:SOS complex can be exploited for inhibition of Ras activation” (J Med Chem, 2015).

In test [1] the target is GTPase KRas (Homo sapiens) (UniProt P01116). The test can be described thus: Time dependent inhibition of wild-type KRas (unknown origin) assessed as SOS-mediated MANT-dGDP displacement at 200 uM by microplate reader analysis. The gist of the method:
(§1)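 KRas (WT, G12V or G12C) preequilibrated 4 h with SOS and MANT-dGDP in HEPES/NaCl/MgCl2/Tween-20 buffer; added to compound (200 μM final). Fluorescence read kinetically (ex 350/em 450 nm) to 85 min; each well referenced to time zero and to DMSO controls.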

Test [2] relates to GTPase KRas (Homo sapiens), P01116 [G12C]. Put plainly: Time dependent inhibition of KRas G12C mutant (unknown origin) assessed as SOS-mediated MANT-dGDP displacement at 200 uM by microplate reader analysis. Summed up: as §1
Test [3] relates to GTPase KRas (Homo sapiens), P01116 [G12V]. Put plainly: Time dependent inhibition of KRas G12V mutant (unknown origin) assessed as SOS-mediated MANT-dGDP displacement at 200 uM by microplate reader analysis. The gist of the method: as §1
The target in test [4] is GTPase KRas (Homo sapiens) (UniProt P01116). Put plainly: Inhibition of biotinylated KRas-GDP (unknown origin) at 200 uM incubated for 2.5 hrs followed by SOS addition measured after 4 hrs by HTRF method. The gist of the method: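 Biotin-KRas-GDP preincubated with compound (200 μM final during preincubation) 2.5 h ambient; streptavidin-europium then SOS added, 4 h equilibration. GST-Raf/anti-GST-XL665 premix plus GTPγS added to start exchange; final 3 nM KRas, 1 µM SOS, 1 μM GTPγS, 10 nM GST-Raf. HTRF read at 60 min (665/615 nm); inhibition relative to DMSO (0%) and no-KRas (100%) controls.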
For orientation: Time-resolved FRET reads energy transfer from a long-lived donor to a nearby acceptor.

For test [5], the species on record is Homo sapiens. Put plainly: Inhibition of Kras:GDP:SOS complex (unknown origin) at 200 uM after 2.5 hrs by HTRF method. The gist of the method:
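Biotin-KRas-GDP plus SOS preincubated with compound (200 μM final during preincubation) 2.5 h ambient; streptavidin-europium in DTT-containing buffer added, 4 h. GST-Raf/anti-GST-XL665 plus GTPγS then added; final 3 nM KRas, 1 µM SOS, 1 μM GTPγS. HTRF read at 60 min; inhibition relative to DMSO (0%) and no-KRas (100%) controls.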

The species entered for test [6] is Homo sapiens. The test can be described thus: Inhibition of SOS (unknown origin) at 200 uM incubated for 2.5 hrs followed by KRas-GDP addition measured after 4 hrs by HTRF method. Summed up:
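SOS preincubated with compound (200 μM final during preincubation) 2.5 h ambient; streptavidin-europium then biotin-KRas-GDP added, 4 h. GST-Raf/anti-GST-XL665 plus GTPγS started exchange; final 3 nM KRas, 1 µM SOS, 1 μM GTPγS. HTRF read at 60 min; inhibition relative to DMSO (0%) and no-KRas (100%) controls.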

A short description of test [7]: Binding affinity to 6His-TEV-SH-HRas(1 to 166) (unknown origin)/6His-TEV-SH-SOS (unknown origin) complex by nuclear magnetic resonance analysis. Also on record: species or system Homo sapiens.

Each structure is given as a SMILES string. pKd: −log10 of the molar value. Activity calls are given as the source filed them. No cut-off for these calls is given here.

Chain of GTPase KRas (Homo sapiens) (P01116 whole entry, looked up): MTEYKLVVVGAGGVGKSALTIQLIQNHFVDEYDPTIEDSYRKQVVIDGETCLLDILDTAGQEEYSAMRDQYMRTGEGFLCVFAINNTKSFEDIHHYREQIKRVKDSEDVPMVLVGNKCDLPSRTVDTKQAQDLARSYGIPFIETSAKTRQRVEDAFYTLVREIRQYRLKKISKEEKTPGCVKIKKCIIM
Chain of GTPase KRas (Homo sapiens), P01116 [G12C] (P01116 whole entry G12C): as the sequence (P01116 whole entry, looked up) above, with G12C counted along it
Chain of GTPase KRas (Homo sapiens), P01116 [G12V] (P01116 whole entry G12V): as the sequence (P01116 whole entry, looked up) above, with G12V counted along it

As usually defined, the inhibition is how much of the control response was suppressed. On to `CCN1C(=O)C=C(c2cccc(C(N)=O)c2)C1=O`, for which the inhibition result in test [1], in test [2] and in test [3] was “Active” each time. Besides, the inhibition entry (in test [4]; in the test filed under Homo sapiens [5]; in the test listed under Homo sapiens [6]) was “inactive” throughout.

Regarding `CCN1C(=O)C=C(c2cc(Cl)cc(C(N)=O)c2)C1=O`, in the test listed under Homo sapiens [5], the inhibition stood at 40%. Also, the inhibition result in the test filed under Homo sapiens [6] is “inactive”.

The term pKd denotes −log10 of the Kd, conventionally taken in molar units. Low readings indicate a high Kd, high ones a low Kd. In turn, `Brc1ccc(CN2CCCC2)cc1` had a pKd in test [7] of 2.89.

With `COc1ccc(S(=O)(=O)Nc2nccs2)cc1`, in test [7], the pKd is 2.22.

Take `CSc1nc(-c2c(C)cccc2C)nc(N2CCNCC2)n1`: in test [7], the pKd was 2.80.

In test [7], `Nc1ccc(S(=O)(=O)NC(=O)C2CC2)cc1` gave a pKd of 2.22.

`CCN1C(=O)C=C(c2cccc(CN)c2)C1=O`: the inhibition result (in test [4]; in the test listed under Homo sapiens [5]; in the test listed under Homo sapiens [6]) was “inactive” each time.

As for `O=C1C=CC(=O)N1C1CCS(=O)(=O)C1` (stereo not drawn), the inhibition in the test listed under Homo sapiens [5] came out at 40%. Besides, the inhibition result in the test filed under Homo sapiens [6] was “inactive”.

In turn, `OC1(c2ccc(Br)cc2)CCNCC1` showed a negative logarithm of the Kd (pKd) in test [7] of 2.77.

With `CCN1C(=O)C=C(c2cc(C#N)cc(C(=O)O)c2)C1=O`, the inhibition result (in test [4]; in the test filed under Homo sapiens [5]; in the test listed under Homo sapiens [6]) was “inactive” each time.

Consider `Nc1ccc(S(=O)(=O)N2CCCCC2=O)cc1`, for which the pKd in test [7] is 2.52.

`Brc1ccc2cc[nH]c2c1` gave a pKd in test [7] of 2.22.
